Assay results: ChEMBL document CHEMBL4513216, “Probing the Open Global Health Chemical Diversity Library for Multistage-Active Starting Points for Next-Generation Antimalarials” (ACS Infect Dis, 2020)

Experiment: Toxicity liver stage against HepG2, at 10uM
Assay type: cell-based
Parameters: test concentration 10 uM, cell line HepG2-A16-CD81EGFP
Details: human, HepG2-A16-CD81EGFP cells; read-out: INHIBITION
Method in brief: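 Uninfected HepG2-A16-CD81EGFP cells, 3 × 10^3 per well, 1536-well, plated on prespotted compound at 10 μM final, parasite-free screening media added to match infected plates; puromycin 10 μM positive, DMSO 0.5% negative; run in parallel with 48 h PbLuc assay at 37 °C, 5% CO2; viability by CellTiter-Glo luminescence, normalized to controls.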

Point of comparison: `CC(C)n1cc(N2CC(C(=O)N3CCCC3)CC2=O)cn1` (stereo unspecified), cytotoxicity at 10 µM 3.79%. Against it:
- CN1Cc2nc[nH]c2C[C@H]1C(=O)NC1CCCCC1 — lower, 0.0515%
- NC(=O)CN1C(=O)CO[C@H]2CN(Cc3ccccc3)C[C@H]21 — lower, 0.67%
- CC(C)CN1C[C@H](COCc2ccccc2)Oc2ncccc2C1=O — lower, -57.4%
- CNC(=O)[C@@H]1[C@@H](c2ccccc2)CN2CCN(Cc3ccccn3)C[C@H]12 — higher, 8.76%
- COC1CN(C(=O)NCC(N)=O)CCC(=O)N(C)c2ccccc21 (stereo unspecified) — lower, -3.84%
- O=C(CCN1C(=O)CC2(CCCC2)C1=O)NCCc1nccs1 — lower, 2.86%
- CCCc1nnsc1C(=O)NCC(O)c1cccs1 (stereo unspecified) — higher, 4.15%
- O=S(=O)(NCC1(O)CCOCC1)c1ccccc1Br — lower, -5.93%
- Cn1cc(C(=O)Nc2ccc3c(c2)N(C(=O)c2ccco2)CC3)nn1 — lower, 0.529%
- O=C(C1CCCCC1)N1CCO[C@@H]2CNC[C@@H]21 — higher, 8.82%
- O=C(c1cc(-c2ccn(CC3CC3)n2)n2ccccc12)N1CCCO1 — higher, 5.07%
- CNC(=O)c1cnc2n1CCN(C(=O)Cc1ccccn1)C2 — higher, 6.68%
- CCN(C)c1ncnc2c1CCN(C(=O)[C@H]1CCCO1)CC2 — lower, 3.38%
- O=C(c1ccccc1-n1cnnn1)N1CCC2(CC1)OCCO2 — lower, 1.5%
- Cn1c(=O)[nH]c(=O)n2c(CC(=O)Nc3ccc(Cl)c(Cl)c3)cnc12 — higher, 3.82%
- CCC(CC)C(=O)NCc1cnn(CC)c1 — higher, 7.19%
- Cn1cc(-c2cc(C(F)(F)F)nn2CCC#N)cn1 — higher, 6.5%
- CCS(=O)(=O)N1CCCCC1c1nc(C)no1 (stereo unspecified) — higher, 7.03%
- CC(C(=O)NCCCn1ccnc1)n1cc(Br)cn1 (stereo unspecified) — lower, -13.8%
- Cc1ccc(C2CCCN(S(=O)(=O)N3CCOCC3)C2)nc1 (stereo unspecified) — higher, 4.25%
- CCCn1nc(C)c(-c2cncn2CC2(N(C)C)CCC(C)CC2)c1C (stereo unspecified) — higher, 9.35%
- Cc1nc(N)ncc1C(=O)N1CCCC1(C)C(=O)N(C)C (stereo unspecified) — higher, 10.2%
- CC(=O)Nc1nc(SCc2ccc3c(c2)OCO3)ns1 — lower, -8.98%
- Cc1ncncc1C(=O)N1CCOC(C(=O)NC2CCCC2)C1 (stereo unspecified) — lower, -4.23%
- Cc1cc(C)nc(C2CCCN2C(=O)c2coc(C)n2)n1 (stereo unspecified) — higher, 6.93%
- Nc1nccc(C2CCN(CC3CC3)C2)n1 (stereo unspecified) — higher, 8.54%
- O=C1Nc2ccccc2CNC12CCN(CC1CC1)CC2 — higher, 6.03%
- COc1ccc(Cn2cc(C(C)O)nn2)cc1 (stereo unspecified) — higher, 16.9%
- Cc1nnc(CSc2ccccn2)o1 — higher, 14.3%
- CC(C)c1nnc2n1CCN(C(C(N)=O)c1ccc(F)cc1)C2 (stereo unspecified) — lower, 1.54%
- COCCC(=O)N1CCC(NC(=O)c2cscc2C)CC1 — lower, -14.2%
- O=C1CCC(=O)N1CCn1nnc(-c2ccc(Br)cc2)n1 — higher, 4.26%
- O=C(CS(=O)(=O)Cc1cccc(Br)c1)Nc1cn[nH]c1 — lower, 0.575%
- CC(C)(C)c1nc2cc(NC(=O)Cn3ccc(=O)[nH]c3=O)ccc2o1 — lower, -7.07%
- CCC(C)(C)NC(=O)COC(=O)c1cc(C)ccc1NC(=O)N(C)C — lower, 1.12%
- Cc1noc(C)c1CNC(C)c1ccc(S(=O)(=O)N(C)C)cc1 (stereo unspecified) — lower, 2.47%
- CN(C)c1cc2c(nn1)CCN(C(=O)C1COc3ccccc3C1)C2 (stereo unspecified) — higher, 14.3%
- Cc1noc(C)c1CCC(=O)N1CCCC(n2ccnc2C)C1 (stereo unspecified) — higher, 10.9%
- COc1cc2c(cc1OC)CCN(C(=O)Cn1nc(C)cc1C)CC2 — lower, 2.63%
- CC1CCCCN1Cc1nc(Cc2ccccc2)no1 (stereo unspecified) — higher, 4.61%
- O=C(NCC1(C(=O)O)CCC1)c1nnn(-c2ccc(F)cc2)c1C1CC1 — lower, -14.8%
- COc1c(CNC2CCOc3c(F)cccc32)c(C)nn1C (stereo unspecified) — higher, 7.5%
- Cc1oc(-c2ccsc2)nc1CC(=O)NCC(C)(C)CN(C)C — lower, -5.81%
- O=C(COc1cccc2c1CCC2=O)NCC(F)(F)F — lower, -8.74%
- CCn1cnnc1C1CCN(C(=O)c2cccc(-n3cccc3)c2)CC1 — higher, 4.56%
- COCc1csc(NC(=O)NCc2ccsc2)n1 — higher, 4.53%
- Cc1cc(NCC(=O)N(C)C)c(C(N)=O)cc1F — lower, -2.64%
- NC(=O)C1CCCN1C1CCN(C(=O)c2ccc3c(c2)OCO3)CC1 (stereo unspecified) — lower, 1.59%
- CCCc1cc(C(=O)Nc2nc(SC)ns2)[nH]n1 — lower, -19.3%
- CCOc1cccc(CCNC(=O)Cc2ccccc2O)n1 — lower, -2.55%
- CN(C)C(=O)CNC(CC(F)(F)F)c1ccc(Cl)cc1 (stereo unspecified) — lower, -3.53%
- COCCNC(=O)NC1(c2ccccc2F)CC1 — lower, -0.421%
- Cc1nc(CNC(=O)Nc2c(C)n[nH]c2C)cs1 — lower, 3.51%
- CC(NC(=O)Cn1cccn1)c1cccnc1 (stereo unspecified) — higher, 15.9%
- COCCC(=O)N1CCc2cc(Cl)cc(Cl)c2C1 — lower, -13.1%
- COC(=O)CCNC(=O)c1ccoc1CN1c2ccccc2CC1C (stereo unspecified) — lower, -9.23%
- Cc1nc(C)c2c(n1)CCN(C(=O)CC1CC1)CC2 — lower, 2.34%
- Cc1nn(C)c(C)c1C(C)NC(=O)c1cc(CN2CCC(O)CC2)on1 (stereo unspecified) — lower, 0.894%
- Cc1cccc2c1nc(CCO)n2-c1ccc(C(=O)N2CCCC2)o1 — higher, 7.39%
- Cc1n[nH]c(C)c1CC(=O)N1CCN(C)C2(CCNC(=O)CC2)C1 (stereo unspecified) — lower, 2.65%
- CCn1cnnc1Cc1nc2c([nH]1)CC(c1ccc(Cl)cc1)CNC2=O (stereo unspecified) — lower, -48.9%
- Cc1nn(C)c2nc(NCCN3CCCC(C(N)=O)C3)sc12 (stereo unspecified) — lower, 0.739%
- CN(C)CC1(O)CCN(Cc2cnc3c(-c4ccccc4)cnn3c2)C1 (stereo unspecified) — lower, -6.16%
- Cc1cc(C)n2ncc(CN3CCC(Cn4cc(CO)nn4)CC3)c2n1 — higher, 7.85%
- CN(C)CCCn1ccnc1C1CCN(c2cccc(C(=O)O)n2)CC1 — higher, 6.87%
- CN(CCc1ccccn1)C(=O)C1Cc2ccccc2CN1C (stereo unspecified) — lower, 1.47%
- Cc1ccsc1-c1nccn1CCS(=O)(=O)N1CCCC1 — lower, -3.67%
- CCC[C@@H]1CN(C(=O)c2cc3ccccc3s2)C[C@H]1NS(C)(=O)=O — lower, -9.53%
- Cc1ccc(-c2c(-c3ccccc3)ncn2CCCN2CCOCC2)o1 — higher, 6.23%
- CNc1ncccc1C(=O)N1CCCC2(CCN(C)CC2)CC1 — lower, -9.17%
- C[C@@H]1CN(Cc2ccncc2)C[C@]1(C)O — lower, 1.6%
- COC(=O)N1CCN(c2ncnc3nc(C)cc(C)c23)CC1 — lower, -15.2%
- Cc1noc(C)c1CN(C)c1nc(C2CCCC2)nc2c1cnn2C — higher, 22.2%
- O=C(NCc1cccnc1-n1cncn1)C1CC2(CCNCC2)CN1 (stereo unspecified) — lower, 2.08%
- COCCc1noc(CNC2CCCC(C)(C)C2)n1 (stereo unspecified) — lower, -0.475%
- N#Cc1cccc(S(=O)(=O)N2CCCCC2CCN2CCCC2=O)c1 (stereo unspecified) — lower, -16.9%
- CCN(CC)c1ccc(-c2nc(-c3cccc(OC)c3OC)no2)cn1 — higher, 20%
- CCCc1nc(C)cc(N2CCC3(CCC(=O)N(CCOC)C3)CC2)n1 — higher, 9.51%
- Cc1cc2c(=O)n3c(nc2s1)CCN(C(=O)c1ccncc1)CC3 — lower, 1.08%
- O=C(Nc1ccc(CCN2CCC(O)CC2)cc1)C1CCCOC1 (stereo unspecified) — lower, -4.81%
- COc1ccccc1COCC(O)CN1CC(n2cccn2)C1 (stereo unspecified) — lower, -6.25%
- CCc1csc(C2CCCN(C(=O)C3=NN(CC)C(=O)CC3)C2)n1 (stereo unspecified) — lower, -6.26%
- Cc1noc(C)c1C(=O)NCC(O)c1ccc(F)cc1F (stereo unspecified) — lower, -3.56%
- COc1ccc(C(O)CNC(=O)NCc2csc(C)n2)cc1 (stereo unspecified) — lower, -6.12%
- NC(=O)COc1cccc(C(=O)N2CCCC(n3cccn3)C2)c1 (stereo unspecified) — lower, -4.86%
- Cc1nc(C)c(CC(=O)Nc2nnc(C)s2)c(=O)[nH]1 — lower, -2.17%
- Cn1cc(Cl)cc1C(=O)N1CCCN(Cc2cccs2)CC1 — lower, -5.82%
- CN(Cc1nc(-c2ccco2)no1)C1CCCN(c2cccnn2)C1 (stereo unspecified) — lower, -7.72%
- Fc1cccc(-c2nc(CN3CCCCC3Cn3cncn3)co2)c1 (stereo unspecified) — lower, -12.8%
- CCS(=O)(=O)c1ccccc1C(=O)NCc1ccnc(N(C)C)c1 — lower, -3.92%
- CCc1nc(CN(C)C2CCN(CCNS(=O)(=O)CC)C2)no1 (stereo unspecified) — lower, -2.14%
- c1ccc(-c2nc(CN3CCCC(Cn4cncn4)C3)co2)cc1 (stereo unspecified) — lower, 3.18%
- Cc1nc(C)n(C2CCCN(C(=O)c3cc4ccccc4n3C)C2)n1 (stereo unspecified) — lower, -4.5%
- NC(=O)CN1CC(c2nc(C3CC3)no2)C1 — higher, 5.62%
- CN(C)C(=O)CO[C@@H]1CC[C@H]2[C@H]1OCCN2c1ncccn1 — lower, -6.96%
- Cc1nc(CN2C(=O)C[C@H]3[C@H]2CCN3C2CCOCC2)cs1 — lower, -7.87%
- c1nc2c(c(-c3ccsc3)n1)CCN(Cc1ccoc1)CC2 — lower, -11.4%
- O=C(O)c1cc(NS(=O)(=O)c2ccc(Cl)s2)ccc1N1CCOCC1 — lower, -4.05%
- CC1=N[C@@]2(CC[C@@H]3CN(Cc4ccccc4F)C[C@@H]32)C(=O)N1CC1CC1 — lower, 1.47%
- CC(C)N1[C@H](Cn2cncn2)C[C@@H]2CN(c3ncccn3)CC[C@@H]21 — lower, 3.17%
- CC(C)n1nc(CN(C)C)c2c1CN(CC1CC1)CC2 — lower, -3.15%
- O=C(NC1CCC1)[C@H]1CCS(=O)(=O)[C@@H]2CN(CCc3ccccc3)C[C@H]12 — lower, -3.06%
- N#Cc1cccc(N2CC3(CCN(C(=O)c4cccnc4)C3)CC2=O)c1 (stereo unspecified) — lower, 0.925%
- Cc1noc(C)c1CN1CCO[C@H]2CN(CC3CC3)C[C@H]21 — lower, -4.25%
- Cc1nc(N2CCCC2)nc2c1CCN(C(=O)CN(C)C)CC2 — lower, -5.73%
- CC(C)N(C)Cc1nnc2n1CCN(CC1CC1)CC2 — lower, 0.319%
- CN(C)C(=O)N[C@@H]1CN(C2CCOCC2)[C@@H]2CCCO[C@@H]21 — lower, -4.08%
- COCCN1C[C@@H](C)[C@@]2(COCCN(C(=O)c3cccs3)C2)C1 — higher, 9.7%
- O=C(N[C@@H]1CN(c2ncccn2)C[C@@H]2CCCO[C@@H]21)c1cnccn1 — lower, 0.199%
- CN(C)c1nc2cn(C3CC(C)(C)NC(C)(C)C3)c(=O)c-2c[nH]1 — higher, 6.39%
